Results published in the array DNA melting data of Ke et al. (doi:10.1101/2024.01.08.574731).

What was measured:
[1] = folding enthalpy; higher = less favourable; fluorescence melt of hairpins on a sequencing array, two-state fit; conditions: sodium 0.088 M
In short: (§1)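 Melting temperature and folding enthalpy were derived from bootstrapped two-state fits. The fitted temperatures were raised by 9.35 °C to agree with UV melts, and four replicates were combined by inverse variance. The underlying data were Cy3 fluorescence images of library hairpins, with annealed Cy3 and quencher oligos, on a sequenced MiSeq flow cell in 50 mM Na-HEPES pH 8.0, 25 mM NaCl, taken in 2.5 °C steps up to 60 °C, normalised to pre-quench Cy3 and to control constructs.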

[2] = melting temperature; fluorescence melt of hairpins on a sequencing array, two-state fit, raised by 9.35 °C to match UV melts; conditions: sodium 0.088 M
In short: as §1

| Sequence | folding enthalpy [1] [kcal/mol] | Tm [2] [°C] |
| --- | --- | --- |
| GGTTCCGAAAGGACGACC ((((((....)))..))) | -15.8 | 37.4 |
| GGTTCCGAAAGGATTACC ((((((....)))..))) | -19.9 | 34.6 |
| GGTTCCGGAAACGGAGCC ((.((((....)))).)) | -41.6 | 58.4 |
| GGTTCGCCGAAAGGCACC (((..(((....)))))) | -8.49 | 30.1 |
| GGTTCGCGAAAGCGTACC (((.(((....))).))) | -26 | 56 |
| GGTTCGGAAACGAACC ((((((....)))))) | -33.2 | 67.3 |
| GGTTCGGGAAACCAAACC ((((.((....)).)))) | -30.3 | 40.4 |
| GGTTCGGGAAACTGAGCC ((.((.(....).)).)) | -27.1 | 39.3 |
| GGTTCTGGAAACGGAACC (((((.(....).))))) | -45 | 52.3 |
| GGTTCTGGAAACGGAATC (.(((.(....).))).) | -18.7 | 33 |
| GGTTGACCGAAAGGTACC (((..(((....)))))) | -16.5 | 36.4 |
| GGTTGAGAAATCAACC ((((((....)))))) | -34 | 53.3 |
| GGTTGCGAAAGCAACACC ((((((....)))..))) | -8.28 | 50 |
| GGTTGCGAAAGCAAGACC ((((((....)))..))) | -14.6 | 44.2 |
| GGTTGCGAAAGCACACC ((((((....))).))) | -19.7 | 53.4 |
| GGTTGCGAAAGCACCACC ((((((....)))..))) | -11.6 | 45.1 |
| GGTTGCGAAAGCACGACC ((((((....)))..))) | -15.8 | 40.6 |
| GGTTGCGAAAGCATAACC ((((((....)))..))) | -20.5 | 45.9 |
| GGTTGCGAAAGCATCACC ((((((....)))..))) | -13 | 36.2 |
| GGTTGCGAAAGCATTACC ((((((....)))..))) | -17.7 | 37.8 |
| GGTTGCGGAAACGCAGCC ((.((((....)))).)) | -39.2 | 63.5 |
| GGTTGCGGAAACGCGACC (((.(((....))).))) | -37.7 | 65.8 |
| GGTTGGACGAAAGTCACC (((..(((....)))))) | -12.2 | 34.1 |

| Sequence | folding enthalpy [1] [kcal/mol] | Tm [2] [°C] |
| --- | --- | --- |
| GGTTGGCGAAAGCCTACC (((.(((....))).))) | -25.3 | 59.6 |
| GGTTGGGGAAACTCGACC (((.(.(....).).))) | -23.2 | 39.5 |
| GGTTGTACGAAAGTAACC (((..(((....)))))) | -20.9 | 38 |
| GGTTGTCGAAAGACCACC (((.(((....))).))) | -26.2 | 48.3 |
| GGTTGTGGAAACACAGTC (..((((....))))..) | -13.2 | 29.1 |
| GGTTGTGGAAACATAGCC ((.(.((....)).).)) | -19.1 | 31.6 |
| GGTTTACCGAAAGGTACC (((..(((....)))))) | -9.75 | 32.4 |
| GGTTTAGGAAACTAAACC (((((((....))))))) | -54.6 | 54.2 |
| GGTTTCGAAAGAAATACC ((((((....)))..))) | -19.6 | 32.7 |
| GGTTTCGAAAGAACCACC ((((((....)))..))) | -17.1 | 34.4 |
| GGTTTCGAAAGAATAACC ((((((....)))..))) | -20.1 | 31.5 |
| GGTTTCGAAAGAATACC ((((((....))).))) | -25.6 | 38 |
| GGTTTCGAAAGAATTACC ((((((....)))..))) | -14.2 | 27.9 |
| GGTTTCGGAAACAAAACC (((((.(....).))))) | -22.7 | 36.6 |
| GGTTTCGGAAACGAAACC (((((((....))))))) | -46 | 66.5 |
| GGTTTGCGAAAGCATACC (((.(((....))).))) | -40.6 | 52.9 |
| GGTTTGGCGAAAGCCACC (((..(((....)))))) | -8.59 | 31.9 |
| GGTTTGGGAAACCAAGCC ((.((((....)))).)) | -33.5 | 49.9 |
| GGTTTTCGAAAGAACACC (((.(((....))).))) | -35.5 | 42.8 |
| GGTTTTGAAAAAAACC ((((((....)))))) | -26.5 | 51.5 |
| GGTTTTGGAAACAAAATC (.(((((....))))).) | -33.4 | 41.5 |
| GGTTTTGGAAACAAAGCC ((.((((....)))).)) | -29.1 | 46 |
| GGTTTTTCGAAAGAAACC (((..(((....)))))) | -18.8 | 34 |

| Sequence | folding enthalpy [1] [kcal/mol] | Tm [2] [°C] |
| --- | --- | --- |
| GTAAAAACGAAAGTTTAC (((..(((....)))))) | -11.4 | 27.8 |
| GTAAAACGAAAGTTCTAC (((.(((....))).))) | -13.9 | 27.6 |
| GTAAAACGAAAGTTTAC (((.(((....)))))) | -17.4 | 35.2 |
| GTAAACGAAAGTTTAC ((((((....)))))) | -35.2 | 56 |
| GTAAAGCGAAAGCTGTAC (((.(((....))).))) | -20.4 | 44.4 |
| GTAAAGGCGAAAGCCTAC (((..(((....)))))) | -10 | 35 |
| GTAAATGGAAACGTTTAC (((((.(....).))))) | -32.9 | 35 |
| GTAACAGGAAACTGCTAC (((.(((....))).))) | -29.1 | 32 |
| GTAACCGAAAGGTCTAC ((((((....))).))) | -13.4 | 35.5 |
| GTAACCGAAAGGTTGTAC ((((((....)))..))) | -10.4 | 33.4 |
| GTAACTGGAAACAGTTGC (.(((((....))))).) | -26.6 | 47.4 |
| GTAAGACCGAAAGGTTAC (((..(((....)))))) | -13.8 | 30.3 |
| GTAAGACGAAAGTCATAC (((.(((....))).))) | -20.6 | 39.1 |
| GTAAGACGAAAGTCCTAC (((.(((....))).))) | -15.7 | 34.7 |
| GTAAGCCGAAAGGCATAC (((.(((....))).))) | -18.4 | 46.6 |
| GTAAGCCGAAAGGCGTAC (((.(((....))).))) | -14.1 | 54.4 |
| GTAAGCGAAAGCTACTAC ((((((....)))..))) | -14.1 | 47.5 |
| GTAAGCGAAAGCTCTTAC ((((((....)))..))) | -12.7 | 33.2 |
| GTAAGCGAAAGCTGCTAC ((((((....)))..))) | -12.7 | 41 |
| GTAAGCGAAAGCTGGTAC ((((((....)))..))) | -11 | 32.3 |
| GTAAGCGAAAGCTTCTAC ((((((....)))..))) | -11.2 | 33.6 |
| GTAAGGGGAAACCCTCAC ((.((((....)))).)) | -13.7 | 30.2 |
| GTAAGTCGAAAGACGTAC (((.(((....))).))) | -15.2 | 47.1 |

| Sequence | folding enthalpy [1] [kcal/mol] | Tm [2] [°C] |
| --- | --- | --- |
| GTAAGTGAAAACTTAC ((((((....)))))) | -27.4 | 48.7 |
| GTAAGTGGAAACACTCAC ((.((((....)))).)) | -15.4 | 32.7 |
| GTAAGTGGAAACACTTGC (.(((((....))))).) | -26.7 | 45 |
| GTAAGTGGAAACATTTAC ((((.((....)).)))) | -25.6 | 32.3 |
| GTAATACGAAAGTACTAC (((.(((....))).))) | -16.9 | 31.1 |
| GTAATAGCGAAAGCTTAC (((..(((....)))))) | -12.6 | 30.2 |
| GTAATCCGAAAGGACTAC (((.(((....))).))) | -25.6 | 37.9 |
| GTAATCGAAAGATGCTAC ((((((....)))..))) | -17.3 | 30.2 |
| GTAATGCCGAAAGGCTAC (((..(((....)))))) | -9.18 | 26.8 |
| GTAATGCGAAAGCAGTAC (((.(((....))).))) | -30.6 | 53.4 |
| GTAATGCGAAAGCATAC (((.(((....)))))) | -13.3 | 46 |
| GTAATGGCGAAAGCCTAC (((..(((....)))))) | -7.82 | 31.3 |
| GTAATTGAAAAATTAC ((((((....)))))) | -26.2 | 40.3 |
| GTACAAGAAATTGTAC ((((((....)))))) | -32.5 | 45 |
| GTACAAGGAAACCTGTAC (((((.(....).))))) | -26.1 | 38.2 |
| GTACACGAAAGTGAATAC ((((((....)))..))) | -10.6 | 28.6 |
| GTACACGAAAGTGACTAC ((((((....)))..))) | -15.4 | 37.2 |
| GTACACGAAAGTGCTTAC ((((((....)))..))) | -11.9 | 33.3 |
| GTACACGAAAGTGTAC ((((((....)))))) | -30.2 | 68.3 |
| GTACACGGAAACGTGTAC (((((((....))))))) | -37.7 | 63.4 |
| GTACACGGAAACGTGTGC (.(((((....))))).) | -27.1 | 56.2 |
| GTACACTCGAAAGAGTAC (((..(((....)))))) | -13.8 | 29.4 |
